Data taken from BindingDB's records for doi:10.1021/jm9802620 (University of Washington, 1998).

How the values were obtained:
[1] = biological target: Glyceraldehyde-3-phosphate dehydrogenase (GAPDH); assay: Inhibitory activity measured for Glyceraldehyde-3-phosphate dehydrogenase (GAPDH) in Leishmania. mexicana
Summary of the method: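 Recombinant glycosomal GAPDH of L. mexicana, T. cruzi or T. brucei; human enzyme from erythrocytes. NADH formation followed at 340 nm, 21 °C, in 0.1 M triethanolamine-HCl pH 7.6 with DTT, NaN3, MgSO4, EDTA, 10 mM K2HPO4, 0.8 mM glyceraldehyde-3-phosphate, 0.19 mM NAD+, 5% DMSO. Reaction started with enzyme. IC50 from 0–1 min initial rates at ≥5 inhibitor levels versus DMSO control.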

[2] = biological target: Glyceraldehyde-3-phosphate dehydrogenase (GAPDH); assay: Inhibitory activity was measured for Glyceraldehyde-3-phosphate dehydrogenase (GAPDH) in Leishmania. mexicana.

SMILES | IC50 [1] [mM] | IC50 [2] [mM]
CC(C)=CCNc1ncnc2c1ncn2C1O[C@H](CO)[C@@H](O)[C@H]1O (stereo not given in full) | > 5 | –
CC(C)CCNc1ncnc2c1ncn2C1O[C@H](CO)[C@@H](O)[C@H]1O (stereo not given in full) | – | 3.7

Second part, the compound after the results:

IC50 [1] [mM] | IC50 [2] [mM] | SMILES
0.36 | – | OC[C@H]1OC(n2cnc3c(N[C@@H]4CCCc5ccccc54)ncnc32)[C@H](O)[C@@H]1O (stereo not given in full)
0.7 | – | Cc1cccc(CNc2ncnc3c2ncn3C2O[C@H](CO)[C@@H](O)[C@H]2O)c1 (stereo not given in full)
3.1 | – | Nc1ccc(CNc2ncnc3c2ncn3C2O[C@H](CO)[C@@H](O)[C@H]2O)cc1 (stereo not given in full)
